Data: paper PMC2745822 (The Journal of pharmacology and experimental therapeutics, 2008)
Several values for one entry are separate records, joined by “and”; a condition that tells them apart may be missing. Equal entries are not always repeated. Where two headings read alike, the source gives them in different places.

Tests used:
rM4 receptor [1] = molecular target: T1, rM4 receptor (Rattus norvegicus, UniProt P08485); conditions: ref Shirey et al., 2008; cited from earlier work
T1 sequence (P08485 1-478): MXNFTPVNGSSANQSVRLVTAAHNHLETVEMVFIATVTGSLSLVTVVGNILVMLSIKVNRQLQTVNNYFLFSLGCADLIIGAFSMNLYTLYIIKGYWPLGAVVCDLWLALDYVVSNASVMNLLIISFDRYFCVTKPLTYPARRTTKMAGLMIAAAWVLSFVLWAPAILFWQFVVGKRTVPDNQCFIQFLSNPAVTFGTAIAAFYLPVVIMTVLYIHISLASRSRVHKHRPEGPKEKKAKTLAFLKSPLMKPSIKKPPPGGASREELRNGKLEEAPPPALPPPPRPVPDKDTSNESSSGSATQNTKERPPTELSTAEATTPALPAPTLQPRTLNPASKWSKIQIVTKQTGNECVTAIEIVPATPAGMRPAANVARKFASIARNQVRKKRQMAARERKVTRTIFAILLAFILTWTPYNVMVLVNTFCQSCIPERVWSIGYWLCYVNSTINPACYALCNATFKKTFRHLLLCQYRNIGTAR

other mAChR subtypes = conditions: ref Shirey et al., 2008; cited from earlier work
[2] = ref Shirey et al., 2008; cited from earlier work
rat M4 mAChR [3] = molecular target: T2, rat M4 mAChR (Rattus norvegicus, UniProt P08485); conditions: ref Shirey et al., 2008, cited from earlier work
T2 sequence (P08485 1-478): T1 sequence (P08485 1-478)

[4] = Formulation into homogeneous dosing solution; type: physicochemical; conditions: vehicles acceptable for in vivo studies
Procedure, shortened: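 Test compound was jet-milled to uniform nanoparticles before vehicle formulation. It was then dissolved at 56.6 mg/ml in 10% Tween 80 in double-deionized water, with pH adjusted to about 7.0 using 1 N NaOH. The mixture was sonicated until a uniform homogeneous solution formed, for intraperitoneal dosing.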

[5] = Brain and plasma exposure pharmacokinetic profiling; type: in vivo, rat; conditions: male rats, 56.6 mg/kg i.p.; mean ± S.E.M., n = 3
Procedure, shortened: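 Male Sprague-Dawley rats (225–250 g), fasted overnight. Test compound dissolved at 56.6 mg/ml in 10% Tween 80/water, pH ~7.0 (1 N NaOH), sonicated, and given at 56.6 mg/kg i.p. Brain and trunk plasma taken at 0.5, 1, 2 and 4 h, three rats per time point. Brain homogenized in acetonitrile/methanol and plasma precipitated with acidified acetonitrile, both with internal standard. Analyzed by positive-ESI LC-MS-MS, linear 50 ng/ml–100 µg/ml. AUC0-∞ by trapezoidal method.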

rM4 receptor [6] = molecular target: T1, rM4 receptor; experiment: [3H]NMS equilibrium radioligand binding, membranes from rM4-expressing CHO cells; conditions: 0.1 nM [3H]NMS; concentrations up to 30 µM
[7] = test system: amphetamine-induced hyperlocomotion in rats; experiment: Amphetamine-induced hyperlocomotion; type: in vivo, rat; conditions: 56.6 mg/kg i.p., 30-min pretreatment; 1 mg/kg s.c. amphetamine; 60 min
[8] = test system: panel of 68 discrete GPCRs, ion channels, transporters, and enzymes; experiment: MDS Pharma LeadProfiling Screen radioligand binding panel; conditions: 10 µM; for VU0152099 with the single exception of GABAA receptors
rat M4 mAChR [9] = molecular target: T2, rat M4 mAChR; type: cell-based; conditions: compound alone
[10] = molecular target: T3, human M4 muscarinic receptor (Homo sapiens, UniProt P08173); conditions: in presence of compound
T3 sequence (P08173 1-479): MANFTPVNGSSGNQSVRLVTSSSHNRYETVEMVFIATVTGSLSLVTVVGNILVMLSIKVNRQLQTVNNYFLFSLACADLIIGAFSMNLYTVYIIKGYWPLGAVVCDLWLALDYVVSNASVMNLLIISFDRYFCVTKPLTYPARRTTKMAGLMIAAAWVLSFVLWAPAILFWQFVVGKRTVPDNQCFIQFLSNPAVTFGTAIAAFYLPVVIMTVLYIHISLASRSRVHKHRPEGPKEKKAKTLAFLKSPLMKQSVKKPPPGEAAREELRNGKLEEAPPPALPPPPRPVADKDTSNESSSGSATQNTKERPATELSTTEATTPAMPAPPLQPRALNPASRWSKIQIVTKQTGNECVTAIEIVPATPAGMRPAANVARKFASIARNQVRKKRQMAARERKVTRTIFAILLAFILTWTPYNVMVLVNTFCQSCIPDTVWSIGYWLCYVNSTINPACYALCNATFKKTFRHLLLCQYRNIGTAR

[11] = test system: motor performance in rats; experiment: Rotorod test; type: in vivo, rat; conditions: 30, 56.6, or 100 mg/kg i.p., 30-min pretreatment
Procedure, shortened: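 Rats got one 120-s training trial, then two 85-s trials about 10 min apart, on a 7.5-cm rod turning at a constant 20 rpm. They were pretreated i.p. for 30 min with vehicle or test compound (30, 56.6 or 100 mg/kg, salt form, 1.0 ml/kg in 10% Tween 80/water, pH ~7.0). Time on the rod was recorded, capped at 85 s. Analysis was one-way ANOVA with Dunnett's test versus vehicle.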

[12] = test system: amphetamine-induced hyperlocomotion in rats; conditions: ref Stanhope et al., 2001; cited from earlier work
[13] = ref Bodick et al., 1997; Shekhar et al., 2001, 2008; cited from earlier work

Structure (SMILES) | decrease in the ACh Ki (rM4 receptor [1]) [fold] | activation of the other mAChR subtypes (other mAChR subtypes) | log P [2] | EC50 (rat M4 mAChR [3]; read-out: M4 EC50) [nM] | potentiation (-fold shift) of the M4 ACh CRC (rat M4 mAChR [3]) [fold] | formulation into homogeneous dosing solution [4] | Mean AUC (0-∞) brain [5] [ng·h/g] | Mean AUC(0-∞) plasma [5] [ng·h/mL] | t1/2 brain [5] [h] | t1/2 plasma [5] [h] | displacement of [3H]NMS (rM4 receptor [6]) | effect on amphetamine-induced hyperlocomotion [7] | displacement of binding, all targets tested [8] | response in the absence of an ACh EC20 (agonist activity) (rat M4 mAChR [9]) | maximal response to ACh [10] | effect on performance in the rotorod test [11] | effect on amphetamine-induced hyperlocomotion [12] | clinical efficacy [13]
Cc1cc(C)c2c(N)c(C(=O)NCc3ccc(Cl)cc3)sc2n1 [VU10010, 3-amino-N-(4-chlorobenzyl)-4,6-dimethylthieno[2,3-b]pyridine-2-carboxamide] | 14 | causes no activation of the other mAChR subtypes | ~ 4.5 and 4.5 | ~400 | 47 | unable to formulate VU10010 into a homogeneous solution in any acceptable vehicle | – | – | – | – | – | – | – | – | – | – | – | –
COc1ccc(CNC(=O)c2sc3nc(C)cc(C)c3c2N)cc1 [VU0152100, 3-amino-N-(4-methoxybenzyl)-4,6-dimethylthieno[2,3-b]pyridine carboxamide] | – | – | – | – | – | afforded homogeneous dosing solutions in multiple vehicles acceptable for in vivo studies | 5726.35 ± 694.68 | 6570.35 ± 235.87 | 1.12 ± 0.01 | 1.62 ± 0.69 | neither M4 PAM displaced | produced robust decreases in amphetamine-induced hyperlocomotion | less than 50% | neither VU0152099 nor VU0152100 elicited a response | approximately 130% | had no effect on performance in the rotorod test | – | –
CCCCCCOc1nsnc1C1=CCCN(C)C1 [xanomeline, 3-[3-hexyloxy-1,2,5-thiadiazo-4-yl]-1,2,5,6-tetrahydro-1-methylpyridine] | – | – | – | – | – | – | – | – | – | – | – | – | – | – | – | – | reversal of amphetamine-induced hyperlocomotion in rats | demonstrated efficacy as both a cognition-enhancing agent and an antipsychotic agent
